From PubChem BioAssay
WT yeast gro inh = growth inhibition of WT strain, primary screen, mitochondrial fusion inhibitor project, WT and mutant strains, chemical genetic | mitochondrial fusion phenotypic screen | inhibition, % at 10 µM | actives 2.1% (n = 190,000); in the data active = inhibition above about 58%; tested in S. cerevisiae
RAM inhibit = inhibitors of the yeast RAM network, primary screen, dse1pr::URA3 reporter, 5-FOA selection; S. cerevisiae dse1pr::URA3 reporter, 5-FOA growth OD615, 2 d; analog-sensitive cbk1-as2 kinase mutant strain; inhibition, % at 50 µM; actives 1.8% (n = 190,000); AID 868, 2007;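 active = inhibition above a set limit, 3 SD over mean compound inhibition, cut at about 8.4% in these data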;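 also: 0% = DMSO-only wells with no growth and 100% = 10 µM 1-NA-PP1 full growth; inhibition rescues growth on 5-FOA so higher OD means more RAM inhibition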
Yeast growth inh = growth inhibitors of yeast BB579 in restrictive medium, primary screen, yeast lifespan-shortening project, S. cerevisiae. inhibition, % at 10 µM. actives 0.51% (n = 140,000). OD615, 48 h. AID 804, 2007;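 active = inhibition above a set limit, 3 SD over the mean compound inhibition, cut at about 44% in these data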
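System: DeaD yeast strain BB579; buffer or medium: CSMM-D dextrose restrictive medium; technique: OD at 615 nm; schedule: 4 h cell preincubation, 48 h compound exposure, 30 °C humidified; doses: single 10 µM dose; controls: amphotericin B 10 µg/mL, positive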
Yeast life ext = compounds extending yeast replicative lifespan, primary screen, S. cerevisiae, OD615. inhibition of the nicotinamide effect, % at 10 µM. actives 0.68% (n = 130,000). S. cerevisiae growth with nicotinamide; deaD strain in restrictive glucose medium;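 active = inhibition above a set limit, placed 3 SD over the median of all compounds, cut at about 26% in these data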;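 also: 0% = nicotinamide-treated wells and 100% = cells grown without nicotinamide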
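Test system – modified budding yeast, DeaD strain · Compound – single dose 10 µM compound, 0.25% DMSO · Times – culture preincubation 4 h, compound exposure 48 h, both 30 °C · Detection – optical density (absorbance) at 615 nm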
The depositor's hits bear a star; . = no result given. Sampled rows, rich in hits. Any-hit rate of the full collection: about 4.3%.

SMILES	WT yeast gro inh	RAM inhibit	Yeast growth inh	Yeast life ext
COc1ccccc1-c1ccc(=O)n(CC(=O)Nc2ccc(C(=O)N3CCCC3)cc2)n1	-18.5	1.2	-33.0	-9.3
COc1ccc(C2NC(=O)N(C)C3=C2C(=O)CC(C)(C)C3)cc1OC (centres undefined)	1.8	-0.3	1.8	1.2
Cc1nc2ccccc2n1C(=O)N(C)C	3.2	0.8	.	.
CCCOP(=O)(OCCC)C(Nc1ccc(C(C)C)cc1)c1ccc([N+](=O)[O-])cc1 (centres undefined)	73.7*	9.4*	-36.2	-3.3
Cc1ccc(N(CC(=O)N/N=C/c2cccc(Br)c2)S(C)(=O)=O)cc1	-8.7	7.5	-35.4	3.5
CCOc1cccc2cc(C(=O)N3CCc4ccccc43)c(=O)oc12	-8.0	2.0	-17.2	-4.0
NS(=O)(=O)c1ccc(NC(=S)Nc2ccc(C(=O)N3CCCCC3)cc2)cc1	8.8	4.8	.	.
COCCOC(=O)C1=C(C)OC(N)=C(C#N)C1c1cc2cccc(C)c2nc1Cl (centres undefined)	-5.0	4.7	.	.
CCOC(=O)c1ccc(S(=O)(=O)Nc2ccc3cn[nH]c3c2)cc1	-4.9	0.0	20.4	-8.5
COC(=O)/C=C1\OC(c2ccccc2)=CC1=O	-4.8	-0.9	-14.7	38.0*
CC(C)(C)NC(=O)C(OC(=O)c1cccs1)c1ccc(C#N)cc1 (centres undefined)	0.8	4.9	.	.
O=C(Nc1nnc(-c2ccc(F)cc2)o1)c1cc(Cl)sc1Cl	64.1	-0.5	66.1*	-3.8
CCC(C)C(NC(=O)OC(C)(C)C)C(=O)NC(C)C(N)=O (centres undefined)	-7.8	-0.4	.	.
CCOc1cc(N2CCCC2)ccc1[N+](=O)[O-]	-3.6	0.4	-10.3	-5.7
N/C(Cc1ccc(Cl)cc1)=N\OC(=O)c1ccccc1	9.9	-0.8	96.3*	-12.9
CCc1ccc(/C=C2\Oc3cc(OS(C)(=O)=O)ccc3C2=O)cc1	5.3	8.5*	-71.5	-2.9
Cc1ccc(-c2nc(P(=O)(c3ccccc3)c3ccccc3)c(N3CCOCC3)o2)cc1	6.3	2.2	-23.9	7.5
S=C(Nc1ccccc1Cl)N(CCCN1CCOCC1)Cc1ccccn1	-6.7	1.6	.	.
Cc1ccccc1NS(=O)(=O)c1cc(C(N)=O)ccc1C	-24.2	3.6	-17.7	-5.8
COc1cc(C)ccc1OCCOCCOc1ccc([N+](=O)[O-])cc1	15.9	0.6	-12.1	-7.8
Cc1ccc(NCC(=O)Nc2ccc(Br)cc2)cc1F	3.1	3.8	-47.3	-6.2
CCOc1cccc(-c2nnc3sc(C4CCCCC4)nn23)c1	71.2*	0.4	7.3	-11.0
CC(=O)/C=C/n1c(=S)oc2ccccc21	5.0	-1.1	20.8	39.4*
O=C1c2ccccc2N2C(=O)c3ccccc3C2N1O (centres undefined)	14.4	0.4	-32.7	38.5*
O=C(O)c1cccc(NC(=O)c2ccc(S(=O)(=O)c3ccccc3)cc2)c1	9.3	-0.1	-23.1	-0.8
SMILES	WT yeast gro inh	RAM inhibit	Yeast growth inh	Yeast life ext
CC(C)C1COC(c2cccn2Cc2ccccc2Cl)=N1 (centres undefined)	65.4*	1.4	.	.
c1ccc(CN2CCN(C3=Nc4cccc5cccc3c45)CC2)cc1	2.0	0.4	-45.6	-3.4
CCOc1ccc(NC(=O)C2CC(=O)N(C(C)C)C2)cc1 (centres undefined)	62.9*	1.2	-46.5	-19.8
COc1ccc(C(=O)N2CCC(=O)N(C(CO)Cc3ccccc3)CC2)cc1 (centres undefined)	-5.5	1.1	-28.9	-1.1
CCOC(=O)c1c(NC(=O)C2CCN(S(=O)(=O)c3cccs3)CC2)sc(C)c1C	74.5*	2.1	-45.6	-1.4
O=C(OCn1ncc(Br)c(Br)c1=O)c1ccc(F)cc1	87.0*	-0.7	91.2*	-11.4
Cc1ccc(-c2cccc(C(=O)NCc3ccccc3)n2)c2ccccc12	40.9	10.3*	-9.2	2.7
Cc1ccccc1Cn1cc(S(=O)(=O)CC(=O)Nc2nccs2)c2ccccc21	12.2	8.4*	-36.4	-2.5
CNS(=O)(=O)c1cc(N(C)S(=O)(=O)c2ccc(C)cc2)c(C)cc1C	-27.7	10.1*	.	.
CC(C)(C)n1nnnc1C(c1ccc(F)cc1)N(Cc1ccc(F)cc1)Cc1ccco1 (centres undefined)	58.6*	7.1	-30.7	9.4
Cc1nnc(SCC(=O)Nc2ccc(Cl)cn2)s1	-12.9	0.0	-21.3	-5.4
Cc1cc(C)n2c(nc3ccccc32)c1C(=O)NCc1ccccc1	7.8	-0.5	.	.
